The sample as a whole holds a higher share of hits than the screen did.
HUVEC inhibit: inhibitors of HUVEC proliferation, primary screen, cell-based, 384-well; viability, % at 10 µM (by protocol); CellTiter-Glo luminescence, 72 h; active compounds read low; actives 1.1% (n = 86,000);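 active = viability at or below 30%; inactive = viability above 30%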;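 note: 100% = median luminescence of DMSO-only cell control wells on each plate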
bCat KO growth: primary screen for growth suppressors in beta-catenin knockout HCT116 cells (colon tumor, human); HCT116 beta-catenin knockout viability, CellTiter-Glo, 60 h; active compounds read low; viability, % at 10 µM; actives 1.5% (n = 140,000);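 active = viability at or under a set limit, the compound median less 4 SD, cut at about 6% in these data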;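 note: 0% = Hyamine 1622 control at 20 µM and 100% = untreated cell control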
H69AR growth 86K: proliferation blockers of H69AR lung cancer cells, primary screen, cell-based, human, 86K library; viability, % at 10 µM; H69AR lung tumor viability, ATP luminescence, 72 h; active compounds read low; actives 6% (n = 85,000);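 active = viability at or below 40%; inactive = viability above 40%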;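 note: multidrug resistant small cell line overexpressing MRP-1 efflux transporter; 100% = mean luminescence of untreated control wells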
Lung fibro prol: antiproliferative effect on LL 47 fibroblasts – human, LL 47 cells, CellTiter-Glo luminescence, primary screen; LL 47 human lung fibroblast viability, ATP luminescence; active compounds read low; viability, % at 10 µM; actives 1.1% (n = 85,000);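 active = viability at or below 50% in the single dose screen; inactive = viability above 50%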;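 note: compound exposure lasted 72 h before the ATP readout; 100% = median luminescence of untreated cell-only wells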
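test system = LL 47 human lung fibroblasts | amount = 1,150 fibroblasts seeded per well | medium = 15% FBS in IMEM | times = overnight cell rest, 72 h compound treatment at 37 °C | measured by = CellTiter-Glo luminescence measuring cellular ATP | read-out = viability percentage against median untreated-cell control | benchmarks = cell-only wells, no compound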
HCT116 PTEN-null: growth suppression of PTEN-null HCT116, primary screen, cell-based, CellTiter-Glo; HCT116 PTEN-null viability, 60 h; active compounds read low; viability, % at 10 µM; actives 1.2% (n = 140,000); AID 827, 2007;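 active = viability at or below a set limit, 4 SD under the median of all tested compounds, cut at about 3.7% in these data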;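 note: PTEN knockout HCT116 line with beta catenin targeted HCT116 as companion control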
An asterisk follows results filed as active; . = not tested or not shown.

SMILES	HUVEC inhibit	bCat KO growth	H69AR growth 86K	Lung fibro prol	HCT116 PTEN-null
O=C(/C=C/c1cccc(Cl)c1)c1nc2ccccc2[nH]1	.	0.7*	.	.	1.0*
CC(C)CC(=O)Nc1nc2ccc(S(=O)(=O)N3CCOCC3)cc2s1	67	39	27*	80	36
Cc1nc2ccccc2n1-c1nc(-c2ccco2)cc(C(F)(F)F)n1	.	3.1*	.	.	2.7*
Cc1nc2ccccc2c(=O)n1NC(=O)c1ccc(F)cc1Cl	102	96	102	103	98
CCOC(=O)c1cnc(SCC(=O)Nc2ccc(N3CCOCC3)c(Cl)c2)nc1N	113	86	94	103	80
Cc1ccc(SC(=O)COc2ccccc2C)cc1	73	90	1.7*	94	.
CSc1ccc(/C=C/C(=O)c2ccc(NC(C)=O)cc2)cc1	.	95	.	.	105
O=C(c1ccc(F)cc1F)N1CCN(c2ncccn2)CC1	93	110	100	104	102
Cc1nn(-c2ccccc2)c(C)c1C(=O)OCC(=O)N1c2ccccc2NC(=O)C1(C)C	76	64	17*	94	57
O=C(COC(=O)c1n[nH]c2ccccc12)NC(=O)NC1CCCC1	98	97	92	102	105
COC1CCCCC1Nc1ccc(C)c(C)c1 (stereo not given)	101	88	91	101	90
COc1cc(CNC2CCCC2)cc(OC)c1OC	87	107	90	105	102
COc1ccc(C(=O)/C=C/c2ccc(F)cc2)c(OC(=O)c2ccc([N+](=O)[O-])cc2)c1	.	7	.	.	3.3*
COc1ccc2c(c1)Cc1sc(NC(=O)c3ccccc3)nc1-2	78	86	11*	99	84
Cc1ccc(N=C2NC(=O)CS2)cc1	89	90	97	104	101
COc1ccc(OC(C)C(=O)N2CCc3ccccc3C2)cc1 (stereo not given)	74	32	25*	96	33
COc1ccccc1N1CCN(c2cc(=O)n(Cc3ccc(F)cc3)c(=O)[nH]2)CC1	59	36	30*	61	34
O=C(NCCN1CCN(c2ccccc2)CC1)c1ccc(NC(=O)C2CCCO2)cc1 (stereo not given)	99	98	97	105	110
CCCCn1c(SC(C)C(=O)c2ccc(OC)cc2)nc2cc(S(N)(=O)=O)ccc21 (stereo not given)	102	75	33*	98	58
Clc1ccc(C2=Nn3c(nnc3-c3n[nH]c4c3CCC4)SC2)cc1	57	16	15*	53	17
Cn1ccnc1SCC(=O)c1ccc(Br)cc1	88	81	29*	96	73
Cc1ccc2nc(/C(C#N)=C\c3ccc(Oc4ccc(C(F)(F)F)cc4[N+](=O)[O-])cc3)[nH]c2c1	.	39	.	.	28
C=C(C)COc1ccc(-c2nc(N)ncc2Oc2ccc(OC)cc2)c(O)c1	87	85	73	85	64
Cc1cccc(C)c1NC(=O)Cn1nc(-c2ccccc2)nc1-c1ccccc1	.	58	.	.	65
CC1CCc2nn(CC(=O)NC3CCCC(C)C3C)cc2C1 (stereo not given)	98	87	97	92	104
SMILES	HUVEC inhibit	bCat KO growth	H69AR growth 86K	Lung fibro prol	HCT116 PTEN-null
O=C(N/N=C/c1ccc([N+](=O)[O-])s1)c1cccc(Br)c1	30	7	39*	2.6*	4
Cc1cc([N+](=O)[O-])nn1CC(=O)N1CCCc2ccccc21	.	93	.	.	90
O=c1[nH]c(=O)n(Cc2ccco2)c2c1C(C(F)(F)F)(C(F)(F)F)N=C(C1CCCCC1)N2	83	88	86	93	90
CC1=NN(c2ccccc2)C(=O)/C1=C/C=C/c1ccccc1	.	3.4*	.	.	3.2*
CCCCOc1ccccc1NC(=O)C=C(C)C	100	102	98	95	95
CCOc1ccc2[nH]c(=O)c(CN(CCOC)C(=O)N3CCOCC3)cc2c1	102	98	93	96	101
CC/C(O)=C1\C(=O)CC(C)(C)CC1=Nc1ccccc1C	.	104	.	.	97
O=C(CN1CCC(NC(=O)c2ccccc2F)CC1)NCc1ccc(F)cc1	89	91	3.2*	102	87
COC1=C(c2ccccc2)C(=O)c2ccccc2C1=O	.	1.9*	.	.	2.0*
Cc1ccc(C)c(NC(=O)C(Sc2ncnc3ccccc23)c2ccccc2)c1 (stereo not given)	.	67	.	.	1.2*
Cc1ccc(/C=N\NC(=O)c2cc([N+](=O)[O-])cc([N+](=O)[O-])c2)o1	.	92	.	.	88
CCn1cc([N+](=O)[O-])c(C(=O)N2N=C(c3cccc4ccccc34)CC2c2ccccc2O)n1 (stereo not given)	78	3.4*	79	88	7
CN(CC(=O)NCc1ccc2c(c1)OCO2)S(=O)(=O)c1ccc(Br)s1	98	97	102	97	96
O=C(CSc1ccccc1)Nc1ccc(N2CCOCC2)cc1	85	84	6.8*	91	92
Cc1nc(Nc2ccc3c(c2)OCCO3)c2oc3ccccc3c2n1	65	55	80	96	63
Cc1ccc(-n2[nH]c3c4c(ccc3c2=O)C(=O)c2ccccc2C4=O)cc1	.	104	.	.	105
O=C1NC(c2ccncc2)Nc2ccccc21 (stereo not given)	113	100	103	93	96
COc1ccc(CCNC(=O)COC(=O)c2ccco2)cc1OC	110	99	103	101	100
O=C(/C=C/c1cccc([N+](=O)[O-])c1)c1cccs1	.	2.2*	.	.	1.5*
Cc1sc2nc(CN3CCCCC3)nc(Cl)c2c1C	.	5.4*	.	.	5
O=c1c2ccccc2c(C=Nc2cccc(O)c2)c(O)n1-c1ccc2c(c1)OCO2	.	3.7*	.	.	9
Cc1csc(-c2cnn(-c3ccccc3)c2NC(=O)c2cccc(C(F)(F)F)c2)n1	.	65	.	.	58
O=C(CSc1nc2ccccc2s1)N1CCCCC1	104	88	76	114	110
Cc1nc2ccc(Cl)cc2nc(C)/c1=N\O	87	98	5.6*	91	100
Nc1nnnn1/N=C/C(Br)=C/c1ccccc1	89	7	0.9*	.	3.2*
Nc1ccc(O)c(-c2nc3ccccc3s2)c1	74	8	97	82	3.4*
CN1C2C=C3C(C#N)=C(N)C(C#N)(C#N)[C@@H](c4cccs4)C3C1CC2 (stereo not given in full)	94	94	75	90	93

Source: PubChem BioAssay (SRMLSC)
